Screens (PubChem BioAssay)
E-sel inducer: induces E-selectin expression in human endothelial cells. HUVEC E-selectin immunofluorescence imaging; normalized: neutral wells 0, TNF-alpha wells 100. activation, % at 7.58 µM. 260,000 tested, 0.37% active;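 active = mean E-selectin-positive cell signal at least 10% of the positive control, reached in at least 60% of replicates, without over 20% cell loss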
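Read-out basis: % PE-positive cells; Test system: HUVEC primary endothelial cells; Technique: immunofluorescence imaging; Dosing: single-point compound dose.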
Ecoli rRNA inh: inhibitors of bacterial rRNA selective over humanized ribosomes. E. coli WT GFP vs humanized-ribosome RFP mutants, fluorescence, 24 h; stronger effect = lower value; DMSO median 0, no signal -100. GFP signal change (wild-type ribosome), % (test concentration not listed). 350,000 tested, 1.6% active;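 active = significant combined selectivity score with lowered wild-type GFP, culture density cut under 30%, mutant RFP and density less affected; inactive = any of these conditions unmet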
MLL AF4-AF9 inh: blocks AF4 peptide binding to human AF9 | inhibition, % at 10 µM | AID 651704 | AlphaScreen, biotin-AF4 peptide binding to FLAG-AF9 | P42568 | 350,000 tested, 0.47% active;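 active = every replicate reaching a set inhibition limit, whatever the replicate mean, cut at about 25% in these data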;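 also: 0% = plate neutral control median and 100% = total signal loss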
SIRT5 inh: inhibitors of human sirtuin-5 desuccinylase; 330,000 tested, 1.1% active; Purified SirT5, succinyl-peptide AMC, trypsin-coupled fluorescence; inhibition, % at 15 µM; in the data active = inhibition above about 15%
Target sequence (Q9NXA8 whole entry, looked up): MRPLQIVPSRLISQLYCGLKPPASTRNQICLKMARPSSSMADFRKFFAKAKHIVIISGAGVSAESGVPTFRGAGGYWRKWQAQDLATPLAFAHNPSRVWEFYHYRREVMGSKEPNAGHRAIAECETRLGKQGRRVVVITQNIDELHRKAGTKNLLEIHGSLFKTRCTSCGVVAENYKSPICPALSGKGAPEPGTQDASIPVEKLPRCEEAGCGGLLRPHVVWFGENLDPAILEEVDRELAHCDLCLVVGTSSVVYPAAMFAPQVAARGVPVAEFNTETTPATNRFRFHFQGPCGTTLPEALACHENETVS
ERAP1 inh: ERAP1 (human) enzyme inhibition. inhibition, % at 10.7 µM. recombinant ERAP1, Leu-AMC fluorescence, 60 min. AID 652197. 340,000 tested, 0.15% active;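 active = mean replicate inhibition of at least 30%, or all replicates individually reaching that 30% level; inactive = mean below 30% and not every replicate reaching it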;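 also: 0% = neutral control wells and 100% = L-leucinethiol positive control wells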
S100A4 MyoIIA: inhibitors of human S100A4 binding to myosin IIA peptide | inhibition, % at 10.7 µM | S100A4/TAMRA-MyoIIA peptide fluorescence polarization | 360,000 tested, 0.14% active | P26447 | AID 652163;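 active = mean inhibition of at least 70% across replicates, with every replicate also reaching that level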
Target sequence (P26447 whole entry, looked up): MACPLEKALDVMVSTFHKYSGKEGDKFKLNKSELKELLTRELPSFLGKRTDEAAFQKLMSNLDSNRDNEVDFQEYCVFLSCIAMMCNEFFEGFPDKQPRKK
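Material: S100A4 monomer (human). Medium: Calcium-containing HEPES buffer, pH 7.2. Probe or stimulus: labelled myosin peptide probe, 5 nM. Compound dosing: one concentration per compound. Timing: polarization read 5 min after assay mix addition, stable 5–60 min. Benchmarks: DMSO as neutral control, TFP as positive control.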
* hit, by the source's call. In the library only some 3.4% were active in any assay of this set; here they are far more common.

How did CCOc1ccc(CN(C)CC(=O)Nc2cccc3ccccc23)cc1OC do in these assays?
E-sel inducer: 1.2; Ecoli rRNA inh: -24.5*; MLL AF4-AF9 inh: -2.6; SIRT5 inh: 0.5; ERAP1 inh: -6.5; S100A4 MyoIIA: -1.0

Results for CC1(C(=O)Nc2cccc(C(F)(F)F)c2)Cc2c(-c3cccc(C(F)(F)F)c3)ccnc2O1 (centres undefined) ?
E-sel inducer: 0.1; Ecoli rRNA inh: 8.2; MLL AF4-AF9 inh: -3.4; SIRT5 inh: 21.1*; ERAP1 inh: -1.6; S100A4 MyoIIA: 3.5

What do the screens show for `C=CCNC(=O)N1c2ccccc2Sc2ccccc21`?
E-sel inducer: -0.1; Ecoli rRNA inh: -23.9*; MLL AF4-AF9 inh: -0.2; SIRT5 inh: -1.8; ERAP1 inh: -5.6; S100A4 MyoIIA: 17.0

Results for CCCCN1C(=O)C(O)=C(C(C)=O)C1c1ccccc1[N+](=O)[O-] (centres undefined) ?
Ecoli rRNA inh: 11.7; MLL AF4-AF9 inh: -2.9; SIRT5 inh: 24.0*; ERAP1 inh: -2.5; S100A4 MyoIIA: -6.1

What do the screens show for `C=CCc1c(C)nc2c(C)cccc2c1SC(=N)N`?
E-sel inducer: 0.6; Ecoli rRNA inh: -22.5*; MLL AF4-AF9 inh: -9.9; SIRT5 inh: -1.9; ERAP1 inh: -0.7; S100A4 MyoIIA: -0.6

How did C/C(=N\NC(=O)c1nnn(-c2nonc2N)c1C(C)C)c1ccncc1 do in these assays?
Ecoli rRNA inh: 3.2; MLL AF4-AF9 inh: -1.1; SIRT5 inh: -2.3; ERAP1 inh: 2.5; S100A4 MyoIIA: 2.6

Results for COc1ccc(NC(=O)CCN(c2ccc(OC)cc2)S(=O)(=O)c2ccc(C)c(C)c2)cc1 ?
E-sel inducer: 0.4; Ecoli rRNA inh: -26.6*; MLL AF4-AF9 inh: 1.3; SIRT5 inh: 1.1; ERAP1 inh: 0.2; S100A4 MyoIIA: -2.1

Results for CON(C)C(=O)CC(CNC(=O)OC(C)(C)C)c1ccc(Cl)cc1 (centres undefined) ?
E-sel inducer: -0.1; Ecoli rRNA inh: 11.5; MLL AF4-AF9 inh: -0.5; SIRT5 inh: 21.5*; ERAP1 inh: -0.6; S100A4 MyoIIA: 15.3

How did COc1cccc(CNc2cc(C)ccn2)c1O do in these assays?
E-sel inducer: -0.2; Ecoli rRNA inh: 23.5; MLL AF4-AF9 inh: 0.7; SIRT5 inh: -1.0; ERAP1 inh: 1.5; S100A4 MyoIIA: -0.8

Results for O=C(COC(=O)c1ccc([N+](=O)[O-])o1)Nc1ccc(N2CCOCC2)cc1 ?
Ecoli rRNA inh: 8.0; MLL AF4-AF9 inh: 1.8; SIRT5 inh: -2.9; ERAP1 inh: 0.3; S100A4 MyoIIA: -9.5

Results for COC(=O)CCC(=O)N(CCN(Cc1ccccc1)C(=O)CCC(=O)OC)Cc1ccccc1 ?
Ecoli rRNA inh: -16.4*; MLL AF4-AF9 inh: -1.1; SIRT5 inh: -5.6; ERAP1 inh: -2.2; S100A4 MyoIIA: -0.4

How did COC(=O)c1[nH]c2ccccc2c1NC(=O)CN1CCN(C/C=C/c2ccccc2)CC1 do in these assays?
Ecoli rRNA inh: -42.8; MLL AF4-AF9 inh: 17.9; ERAP1 inh: 0.0; S100A4 MyoIIA: -2.6

What do the screens show for `CCn1c(SCC(=O)Nc2ccc(Cl)cc2)nnc1C1CC1`?
E-sel inducer: -0.1; Ecoli rRNA inh: -1.0; MLL AF4-AF9 inh: 2.0; ERAP1 inh: -2.1; S100A4 MyoIIA: -2.5

Results for CCOc1ccc(NC(=O)/C(C#N)=C/c2cn(CC(=O)O)c3ccccc23)cc1 ?
Ecoli rRNA inh: -25.7*; MLL AF4-AF9 inh: -2.7; SIRT5 inh: 4.4; ERAP1 inh: 5.1; S100A4 MyoIIA: 0.2

How did CCCn1c(N2CCN(C(=O)Nc3ccc(Cl)cc3)CC2)nc2ccccc21 do in these assays?
E-sel inducer: 1.8; Ecoli rRNA inh: -26.2*; MLL AF4-AF9 inh: 0.5; SIRT5 inh: 0.0; ERAP1 inh: 0.6; S100A4 MyoIIA: -3.2

How did N#CCC(=O)Nc1ccc(C(=O)OCC(=O)Nc2ccc3ccccc3c2)cc1 do in these assays?
Ecoli rRNA inh: -17.6*; MLL AF4-AF9 inh: 0.0; SIRT5 inh: 2.1; ERAP1 inh: 0.7; S100A4 MyoIIA: -2.1

Results for CCOC(=O)c1cc(C(C)C)sc1NC(=O)COC(=O)CCS(=O)(=O)c1ccccc1 ?
Ecoli rRNA inh: 3.0; MLL AF4-AF9 inh: -5.2; SIRT5 inh: 33.5*; ERAP1 inh: -1.0; S100A4 MyoIIA: -3.4

How did CC1Oc2ccccc2C=C1/C=N/Nc1ccc(C(=O)O)cc1 (centres undefined) do in these assays?
E-sel inducer: -2.6; Ecoli rRNA inh: -22.6*; MLL AF4-AF9 inh: 14.0; SIRT5 inh: 3.7; ERAP1 inh: -12.8; S100A4 MyoIIA: 23.4

Results for CC(C)NC(=O)N(C)C[C@@H]1Oc2ccc(N)cc2CC(=O)N(C)C[C@H]1C ?
Ecoli rRNA inh: 0.4

Results for C[C@H]1CN([C@@H](C)CO)C(=O)c2c(c3ccccc3n2C)-c2ccccc2CO[C@@H]1CN(C)Cc1cccc(F)c1 ?
E-sel inducer: -0.7; Ecoli rRNA inh: -7.0; MLL AF4-AF9 inh: 8.7; SIRT5 inh: 17.9*; ERAP1 inh: -3.8; S100A4 MyoIIA: -4.1

How did CCC/C=C/c1ccc(CN2C(C)C(=O)N(Cc3cn(CCC4OCCCO4)nn3)CCS2(=O)=O)cc1 (centres undefined) do in these assays?
E-sel inducer: -0.1; Ecoli rRNA inh: -3.5; MLL AF4-AF9 inh: 3.6; SIRT5 inh: 21.7*; ERAP1 inh: 6.1; S100A4 MyoIIA: 0.5

How did CCCCNc1ccc2c(c1)OC[C@@H](Cc1ccccc1)NS2(=O)=O do in these assays?
E-sel inducer: 0.2; Ecoli rRNA inh: -27.7*; MLL AF4-AF9 inh: -1.4; SIRT5 inh: -3.7; ERAP1 inh: -1.2; S100A4 MyoIIA: -7.7

Results for N#CC1=C(Nc2ccccc2Cl)SC(c2ccccc2O)NC1=O (centres undefined) ?
Ecoli rRNA inh: -27.1*; MLL AF4-AF9 inh: 1.5; SIRT5 inh: -2.9; ERAP1 inh: -4.1; S100A4 MyoIIA: -0.2

What do the screens show for `CN(C)CC(=O)N[C@H]1CC[C@@H](CC(=O)NCc2ccc(Cl)cc2)O[C@H]1CO`?
E-sel inducer: -0.2; Ecoli rRNA inh: 5.2; MLL AF4-AF9 inh: -11.7; SIRT5 inh: 3.8; ERAP1 inh: -6.4; S100A4 MyoIIA: 2.1

How did CC(C)C(=O)Nc1ccc2c(c1)C(=O)N(C)[C@@H]1CC[C@H](CC(=O)NCc3cccc(F)c3)O[C@H]1CO2 do in these assays?
E-sel inducer: 0.3; Ecoli rRNA inh: 4.9

How did COc1ccc(NC2CCCN(Cc3cccc4cnccc34)C2)cc1 (centres undefined) do in these assays?
Ecoli rRNA inh: -0.9; MLL AF4-AF9 inh: inconclusive; SIRT5 inh: 0.4; ERAP1 inh: 0.1; S100A4 MyoIIA: 6.4

Results for Cc1noc(C)c1S(=O)(=O)N(C)C[C@H]1Oc2ccc(NC(=O)C3CC3)cc2CC(=O)N([C@@H](C)CO)C[C@@H]1C ?
E-sel inducer: inconclusive; Ecoli rRNA inh: 0.2; MLL AF4-AF9 inh: -0.1; SIRT5 inh: 2.9; ERAP1 inh: -0.3; S100A4 MyoIIA: -3.2

What do the screens show for `N#Cc1nc(COc2ccccc2)oc1N1CCCCCC1`?
E-sel inducer: 0.2; Ecoli rRNA inh: -5.8; MLL AF4-AF9 inh: 26.9*; SIRT5 inh: 0.0; ERAP1 inh: -1.3; S100A4 MyoIIA: 11.0
